Values belong to the compound of their own block, whether it stands above or below them.
Tests used:
Sestrin2 = target: T1, Sestrin2 (Homo sapiens, UniProt P58004); assay: MIDAS protein-metabolite interaction screen; type: binding; details: significant PMI Q < 0.01
T1 sequence (P58004 1-480): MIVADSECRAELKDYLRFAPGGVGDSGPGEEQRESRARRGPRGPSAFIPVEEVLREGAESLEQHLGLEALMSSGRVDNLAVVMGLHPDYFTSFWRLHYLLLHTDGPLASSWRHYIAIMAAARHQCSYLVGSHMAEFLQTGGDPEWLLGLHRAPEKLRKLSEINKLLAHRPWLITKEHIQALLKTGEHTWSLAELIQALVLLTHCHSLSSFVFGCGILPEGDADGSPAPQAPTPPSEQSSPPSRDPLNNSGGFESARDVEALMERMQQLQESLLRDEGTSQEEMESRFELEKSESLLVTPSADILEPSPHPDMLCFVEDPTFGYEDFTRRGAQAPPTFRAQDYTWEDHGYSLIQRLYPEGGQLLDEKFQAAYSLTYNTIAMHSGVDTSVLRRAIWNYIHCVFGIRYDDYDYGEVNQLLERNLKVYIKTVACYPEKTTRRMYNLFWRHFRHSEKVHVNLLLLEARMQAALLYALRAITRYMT
Method in brief: (§1)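 Purified protein is separated from a defined metabolite library by a semipermeable dialysis membrane that passes metabolites but not protein, then incubated to relative equilibrium. Protein is denatured and removed. Metabolites in both chambers are quantified by flow injection analysis–MS, with methods optimized for each pool. The between-chamber fold change is normalized and corrected for nonspecific interactions.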

CASTOR1 = target: T2, CASTOR1 (Homo sapiens, UniProt Q8WTX7); assay: MIDAS; type: binding; details: significant PMI Q < 0.01
T2 sequence (Q8WTX7 1-329): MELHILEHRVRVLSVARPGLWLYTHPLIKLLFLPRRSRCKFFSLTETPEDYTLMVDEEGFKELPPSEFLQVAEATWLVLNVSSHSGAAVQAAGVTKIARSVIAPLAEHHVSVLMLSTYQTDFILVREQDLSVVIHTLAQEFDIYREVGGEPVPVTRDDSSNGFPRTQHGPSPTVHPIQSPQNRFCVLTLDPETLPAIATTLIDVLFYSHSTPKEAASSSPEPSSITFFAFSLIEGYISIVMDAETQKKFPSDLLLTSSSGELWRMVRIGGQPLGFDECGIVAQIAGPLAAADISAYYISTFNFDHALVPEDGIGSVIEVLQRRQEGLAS
Method in brief: as §1

GAPDH = GAPDH (Homo sapiens, UniProt P04406); assay: MIDAS protein-metabolite interaction screen; type: binding; details: significant PMI Q < 0.01
GAPDH, sequence (P04406 whole entry): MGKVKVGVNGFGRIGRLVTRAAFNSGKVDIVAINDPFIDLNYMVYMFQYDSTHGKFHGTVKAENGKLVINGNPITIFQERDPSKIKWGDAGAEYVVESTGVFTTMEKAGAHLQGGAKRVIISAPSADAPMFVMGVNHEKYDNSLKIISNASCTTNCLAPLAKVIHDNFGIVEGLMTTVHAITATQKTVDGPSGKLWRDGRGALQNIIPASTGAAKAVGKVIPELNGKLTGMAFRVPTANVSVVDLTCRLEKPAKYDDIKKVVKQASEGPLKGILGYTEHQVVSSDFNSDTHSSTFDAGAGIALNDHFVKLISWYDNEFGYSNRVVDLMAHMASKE

PGAM1 = PGAM1 (Homo sapiens, UniProt P18669); assay: MIDAS protein-metabolite interaction screen; type: binding; details: significant PMI Q < 0.01
PGAM1, sequence (P18669 whole entry): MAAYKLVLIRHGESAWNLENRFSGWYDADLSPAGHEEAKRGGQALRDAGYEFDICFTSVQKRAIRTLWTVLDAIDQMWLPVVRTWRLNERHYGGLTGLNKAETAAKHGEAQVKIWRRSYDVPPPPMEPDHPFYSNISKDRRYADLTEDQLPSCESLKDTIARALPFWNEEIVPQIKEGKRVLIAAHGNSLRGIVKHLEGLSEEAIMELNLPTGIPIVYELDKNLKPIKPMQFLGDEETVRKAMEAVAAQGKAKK
Method in brief: as §1

PGAM2 = target: T3, PGAM2 (Homo sapiens, UniProt P15259); assay: MIDAS protein-metabolite interaction screen; type: binding; details: significant PMI Q < 0.01
T3 sequence (P15259 1-253): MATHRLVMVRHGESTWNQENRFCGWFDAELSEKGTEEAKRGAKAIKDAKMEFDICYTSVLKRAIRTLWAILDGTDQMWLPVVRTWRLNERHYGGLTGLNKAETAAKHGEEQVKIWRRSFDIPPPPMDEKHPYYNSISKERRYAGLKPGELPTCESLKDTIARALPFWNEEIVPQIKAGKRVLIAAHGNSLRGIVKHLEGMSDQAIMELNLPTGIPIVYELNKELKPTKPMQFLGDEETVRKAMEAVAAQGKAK
Method in brief: as §1

ENO1 = ENO1 (Homo sapiens, UniProt P06733); assay: Differential scanning fluorimetry; type: binding; details: DSF, ENO1
ENO1, sequence (P06733 whole entry): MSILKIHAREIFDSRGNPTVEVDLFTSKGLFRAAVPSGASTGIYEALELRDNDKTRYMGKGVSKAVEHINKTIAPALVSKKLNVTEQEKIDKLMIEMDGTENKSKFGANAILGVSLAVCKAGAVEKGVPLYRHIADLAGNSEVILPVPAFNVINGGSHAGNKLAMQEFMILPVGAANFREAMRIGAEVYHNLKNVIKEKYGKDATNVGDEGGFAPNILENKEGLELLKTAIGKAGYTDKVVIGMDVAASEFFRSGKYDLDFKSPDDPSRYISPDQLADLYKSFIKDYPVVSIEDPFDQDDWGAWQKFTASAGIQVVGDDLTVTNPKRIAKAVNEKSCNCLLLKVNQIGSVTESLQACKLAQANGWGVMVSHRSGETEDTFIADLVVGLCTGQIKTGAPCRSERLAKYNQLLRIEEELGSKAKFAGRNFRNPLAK

ENO2 = ENO2 (Homo sapiens, UniProt P09104); assay: Differential scanning fluorimetry; type: binding; details: DSF, ENO2
ENO2, sequence (P09104 whole entry): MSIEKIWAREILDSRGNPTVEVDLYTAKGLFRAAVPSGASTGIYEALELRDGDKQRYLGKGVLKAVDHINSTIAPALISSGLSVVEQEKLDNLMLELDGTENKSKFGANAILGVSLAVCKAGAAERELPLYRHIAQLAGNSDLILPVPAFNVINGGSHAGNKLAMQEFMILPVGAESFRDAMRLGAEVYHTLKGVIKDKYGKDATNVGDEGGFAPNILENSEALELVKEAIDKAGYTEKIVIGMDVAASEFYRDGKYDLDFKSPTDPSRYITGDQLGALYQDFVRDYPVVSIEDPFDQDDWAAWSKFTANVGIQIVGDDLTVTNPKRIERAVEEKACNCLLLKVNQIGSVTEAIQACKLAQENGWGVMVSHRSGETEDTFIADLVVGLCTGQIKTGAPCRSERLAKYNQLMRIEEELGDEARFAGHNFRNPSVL

LDHA [1] = target: T4, LDHA (Homo sapiens, UniProt P00338); assay: LDH enzyme activity assay; type: biochemical; details: for IC50: LDHA enzyme activity, acyl-CoAs; for inhibition of LDHA enzyme activity: in vitro
Method in brief: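 LDH isoform activity measured in vitro with test metabolites (adenosine nucleotides, CoA and acyl-CoAs) over a concentration range. IC50 is derived from the inhibition curves. Mode of inhibition is assessed against NAD and lactate.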

H9c2 rat cardiomyoblasts [2] = assay: 13C-lactate metabolic tracing into pyruvate; type: cell-based
H9c2 rat cardiomyoblasts [3] = assay: 13C-glucose metabolic tracing into lactate; type: cell-based; details: for labeling of lactate from 13C-glucose: BSA-conjugated palmitate vs BSA
LDHB = LDHB (Homo sapiens, UniProt P07195); assay: MIDAS protein-metabolite interaction screen; type: binding; details: significant PMI Q < 0.01
LDHB, sequence (P07195 whole entry): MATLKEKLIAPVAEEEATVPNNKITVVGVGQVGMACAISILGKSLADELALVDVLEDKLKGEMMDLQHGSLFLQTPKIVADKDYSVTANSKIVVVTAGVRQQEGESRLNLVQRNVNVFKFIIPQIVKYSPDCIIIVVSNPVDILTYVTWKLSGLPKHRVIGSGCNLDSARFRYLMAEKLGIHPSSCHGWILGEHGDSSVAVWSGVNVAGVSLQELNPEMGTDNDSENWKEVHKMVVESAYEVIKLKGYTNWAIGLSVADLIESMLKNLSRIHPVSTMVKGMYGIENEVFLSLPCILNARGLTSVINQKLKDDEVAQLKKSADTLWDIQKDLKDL
Method in brief: as §1

LDHA [4] = target: T4, LDHA; assay: MIDAS protein-metabolite interaction screen; type: binding; details: significant PMI Q < 0.01
Method in brief: as §1

[5] = dimethylated fatty acid analogs

MIDAS protein-metabolite interaction (Sestrin2): bind
MIDAS protein-metabolite interaction (CASTOR1): bind
Compound: NCCCCCN [cadaverine]

MIDAS protein-metabolite interaction (LDHB): interactions
MIDAS protein-metabolite interaction (LDHA [4]): interactions
Compound: Cc1cc2nc3c(=O)[nH]c(=O)nc-3n(C[C@H](O)[C@H](O)[C@H](O)COP(=O)(O)OP(=O)(O)OC[C@H]3O[C@@H](n4cnc5c(N)ncnc54)[C@H](O)[C@@H]3O)c2cc1C [flavin adenine dinucleotide]

MIDAS protein-metabolite interaction (GAPDH): interacted
MIDAS protein-metabolite interaction (PGAM1): interacted
Compound: O=P(O)(O)O[C@@H]1[C@H](O)[C@H](O)[C@@H](OP(=O)(O)O)[C@H](OP(=O)(O)O)[C@H]1O [inositol-1,4,5-trisphosphate]

MIDAS protein-metabolite interaction (Sestrin2): most enriched interactors
Compound: CC[C@H](C)[C@H](N)C(=O)O [isoleucine]

MIDAS protein-metabolite interaction (Sestrin2): most enriched interactors
Compound: CC(C)C[C@H](N)C(=O)O [leucine]

MIDAS protein-metabolite interaction (GAPDH): interacted
Compound: CC(C)(CO[P@@](=O)(O)O[P@@](=O)(O)OC[C@H]1O[C@@H](n2cnc3c(N)ncnc32)[C@H](O)[C@@H]1OP(=O)(O)O)[C@@H](O)C(=O)NCCC(=O)NCCSC(=O)CC(=O)O [malonyl-coenzyme A]

MIDAS protein-metabolite interaction (Sestrin2): most enriched interactors
Compound: CSCC[C@H](N)C(=O)O [methionine]

MIDAS protein-metabolite interaction (LDHB): interactions
MIDAS protein-metabolite interaction (LDHA [4]): interactions
Compound: NC(=O)c1ccc[n+]([C@@H]2O[C@H](COP(=O)([O-])O)[C@@H](O)[C@H]2O)c1 [nicotinamide mononucleotide]

MIDAS protein-metabolite interaction (LDHB): interactions
MIDAS protein-metabolite interaction (LDHA [4]): interactions
Compound: O=C(O)CC(=O)C(=O)O [oxaloacetate]

thermal stabilization of protein upon ligand binding (ENO1): not
thermal stabilization of protein upon ligand binding (ENO2): not
Compound: N[C@@H](Cc1ccc(OP(=O)(O)O)cc1)C(=O)O [phosphotyrosine]

thermal stabilization of protein upon ligand binding (ENO1): not
thermal stabilization of protein upon ligand binding (ENO2): not
Compound: N[C@@H](CO)C(=O)O [serine]

thermal stabilization of protein upon ligand binding (ENO1): not
thermal stabilization of protein upon ligand binding (ENO2): not
Compound: phosphate

Second part, the compound before the results:

Compound: NCCCN [1,3-diaminopropane]
MIDAS protein-metabolite interaction (Sestrin2): bind
MIDAS protein-metabolite interaction (CASTOR1): bind

Compound: O=C(O)C(COP(=O)(O)O)OP(=O)(O)O (centres unmarked) [2,3-BPG, 2,3-bisphosphoglycerate]
MIDAS protein-metabolite interaction (GAPDH): interacted
MIDAS protein-metabolite interaction (PGAM1): interacted
MIDAS protein-metabolite interaction (PGAM2): interacted

Compound: O=C(O)[C@@H](CO)OP(=O)(O)O [2PG, 2-phosphoglycerate]
Kd (ENO1; read-out: apparent dissociation constant (Kd app)): 298 µM
Kd (ENO2; read-out: apparent dissociation constant (KD app)): 289 µM

Compound: O=C(O)[C@H](O)COP(=O)(O)O [3PG, 3-phosphoglycerate]
MIDAS protein-metabolite interaction (PGAM1): interacted
MIDAS protein-metabolite interaction (PGAM2): interacted

Compound: CCCCCCCCCCCC(=O)SCCNC(=O)CCNC(=O)[C@H](O)C(C)(C)COP(=O)(O)OP(=O)(O)OC[C@H]1O[C@@H](n2cnc3c(N)ncnc32)[C@H](O)[C@@H]1OP(=O)(O)O [C12:0-CoA, lauroyl-CoA]
IC50 (LDHA [1]): > 100 µM

Compound: CCCCCCCC/C=C\CCCCCCCC(=O)SCCNC(=O)CCNC(=O)[C@H](O)C(C)(C)COP(=O)(O)OP(=O)(O)OC[C@H]1O[C@@H](n2cnc3c(N)ncnc32)[C@H](O)[C@@H]1OP(=O)(O)O [C18:1-CoA, oleoyl-CoA]
IC50 (LDHA [1]): ~1 µM

Compound: CCCCCCCCCCCCCCCCCCCC(=O)SCCNC(=O)CCNC(=O)[C@H](O)C(C)(C)COP(=O)(O)OP(=O)(O)OC[C@H]1O[C@@H](n2cnc3c(N)ncnc32)[C@H](O)[C@@H]1OP(=O)(O)O [C20:0-CoA, arachidoyl-CoA]
IC50 (LDHA [1]): ~1 µM

Compound: CC(C)(COP(=O)(O)OP(=O)(O)OC[C@H]1O[C@@H](n2cnc3c(N)ncnc32)[C@H](O)[C@@H]1OP(=O)(O)O)[C@@H](O)C(=O)NCCC(=O)NCCS [CoA, coenzyme A]
inhibition of LDHA enzyme activity (LDHA [1]): Neither

Compound: CCCCCCCCCCCCCCC(C)(C)C(=O)SCCNC(=O)CCNC(=O)C(O)C(C)(C)COP(=O)(O)OP(=O)(O)OCC1OC(n2cnc3c(N)ncnc32)C(O)C1OP(=O)(O)O (centres unmarked) [DiMePal-CoA, reference compound]
inhibition of LDHA enzyme activity (LDHA [1]): inhibited

Compound: CCCCCCCCCCCCCCCCC(C)(C)C(=O)O [DiMeSte, 2,2-dimethyl-stearate, reference compound]
13C-lactate tracing (H9c2 rat cardiomyoblasts [2]; [5]): inhibited
13C-glucose tracing (H9c2 rat cardiomyoblasts [3]; [5]): inhibited

Compound: CC(O)(CC(=O)O)CC(=O)SCCNC(=O)CCNC(=O)[C@H](O)C(C)(C)COP(=O)(O)OP(=O)(O)OC[C@H]1O[C@@H](n2cnc3c(N)ncnc32)[C@H](O)[C@@H]1OP(=O)(O)O (some centres unmarked) [HMG-CoA, 3-hydroxy-3-methylglutaryl-CoA]
MIDAS protein-metabolite interaction (GAPDH): interacted

Compound: NC(=O)c1ccc[n+]([C@@H]2O[C@H](COP(=O)([O-])OP(=O)(O)OC[C@H]3O[C@@H](n4cnc5c(N)ncnc54)[C@H](O)[C@@H]3O)[C@@H](O)[C@H]2O)c1 [NAD, nicotinamide adenine dinucleotide]
MIDAS protein-metabolite interaction (GAPDH): interacted
MIDAS protein-metabolite interaction (LDHB): interactions
MIDAS protein-metabolite interaction (LDHA [4]): interactions

Compound: NC(=O)C1=CN([C@@H]2O[C@H](COP(=O)(O)OP(=O)(O)OC[C@H]3O[C@@H](n4cnc5c(N)ncnc54)[C@H](O)[C@@H]3O)[C@@H](O)[C@H]2O)C=CC1 [NADH]
MIDAS protein-metabolite interaction (LDHB): interactions
MIDAS protein-metabolite interaction (LDHA [4]): interactions

Compound: C=C(OP(=O)(O)O)C(=O)O [PEP, phosphoenolpyruvate]
MIDAS protein-metabolite interaction (PGAM1): interacted
MIDAS protein-metabolite interaction (PGAM2): interacted

Compound: CCCCCC(=O)OCC(COP(=O)(O)OC1C(O)C(O)C(OP(=O)(O)O)C(OP(=O)(O)O)C1O)OC(=O)CCCCC (centres unmarked) [PIP2, phosphatidylinositol-4,5-bisphosphate C-6]
MIDAS protein-metabolite interaction (PGAM2): interacted

Compound: CCCCCC(=O)OCC(COP(=O)(O)OC1C(O)C(OP(=O)(O)O)C(OP(=O)(O)O)C(OP(=O)(O)O)C1O)OC(=O)CCCCC (centres unmarked) [PIP3, phosphatidylinositol-3,4,5-trisphosphate C-6]
MIDAS protein-metabolite interaction (PGAM2): interacted

Compound: CCCCCCCCCCCCCCCC(=O)O [Palmitate, palmitate]
pyruvate labeling from 13C-lactate (H9c2 rat cardiomyoblasts [2]; Ldha−/− H9c2 cells): unaffected
pyruvate labeling from 13C-lactate (H9c2 rat cardiomyoblasts [2]; Ldha−/−Ldhb−/− H9c2 cells): unaffected
generation of m+3 pyruvate from 13C-lactate (H9c2 rat cardiomyoblasts [2]; Ldhb−/− H9c2 cells): blunted
generation of m+3 pyruvate from 13C-lactate (H9c2 rat cardiomyoblasts [2]; WT H9c2 cells): blunted
labeling of lactate from 13C-glucose (H9c2 rat cardiomyoblasts [3]; Ldhb−/− H9c2 cells): decreased
labeling of lactate from 13C-glucose (H9c2 rat cardiomyoblasts [3]; WT H9c2 cells): decreased

Compound: NCCCCN=C(N)N [agmatine]
MIDAS protein-metabolite interaction (Sestrin2): bind
MIDAS protein-metabolite interaction (CASTOR1): bind

Compound: N=C(N)NCCC[C@H](N)C(=O)O [arginine]
MIDAS protein-metabolite interaction (CASTOR1): most enriched interactors

Compound: Nc1ncnc2c1ncn2[C@@H]1O[C@@H]2COP(=O)(O)O[C@H]2[C@H]1O [cAMP, cyclic adenosine monophosphate]
MIDAS protein-metabolite interaction (GAPDH): interacted

Compound: CN(CC(=O)O)C(=N)NP(=O)(O)O [creatine-phosphate]
MIDAS protein-metabolite interaction (GAPDH): interacted

Compound: CCC/C=C/C/C=C/C=C/C=N/NN=O [triacsin C, reference compound]
effect on palmitate-mediated inhibition of pyruvate labeling (H9c2 rat cardiomyoblasts [2]; 13C-lactate tracing in presence of palmitate): prevented
effect on palmitate-mediated inhibition of lactate labeling (H9c2 rat cardiomyoblasts [3]; 13C-glucose tracing in presence of palmitate): prevented
